Measured values published in ChEMBL document CHEMBL1143847, “Competitive inhibitors of the CphA metallo-beta-lactamase from Aeromonas hydrophila” (Antimicrob Agents Chemother, 2007).

What was measured:
Beta-lactamase [1] = molecular target: T1, Beta-lactamase (Aeromonas hydrophila, UniProt Q44079); test: Inhibition of Aeromonas hydrophila beta lactamase CphA by competitive inhibition assay
[2] = Inhibition of Aeromonas hydrophila beta lactamase CphA N116H-N220G mutant by competitive inhibition assay
Outline: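 Purified double-mutant enzyme (0.03–0.7 nM) in 20 mM HEPES pH 7.0 with 20 μg/ml BSA. Imipenem was varied 20–200 μM at three inhibitor concentrations and without inhibitor, with no preincubation, at 30°C. Initial rates were Hanes-linearized to give the competitive Ki. The dizinc form was run separately with cefotaxime in 20 mM cacodylate pH 6.5, BSA, 100 μM ZnCl2.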

Beta-lactamase [3] = molecular target: T1, Beta-lactamase; test: Inhibition of Aeromonas hydrophila beta lactamase CphA at pH 10.0
Beta-lactamase [4] = molecular target: T1, Beta-lactamase; test: Inhibition of Aeromonas hydrophila beta lactamase CphA at pH 8.0
Beta-lactamase [5] = molecular target: T1, Beta-lactamase; test: Inhibition of Aeromonas hydrophila beta lactamase CphA at pH 9.0
Beta-lactamase [6] = molecular target: T1, Beta-lactamase; test: Inhibition of Aeromonas hydrophila beta lactamase CphA at pH 7.0

T1 sequence (Q44079 whole entry): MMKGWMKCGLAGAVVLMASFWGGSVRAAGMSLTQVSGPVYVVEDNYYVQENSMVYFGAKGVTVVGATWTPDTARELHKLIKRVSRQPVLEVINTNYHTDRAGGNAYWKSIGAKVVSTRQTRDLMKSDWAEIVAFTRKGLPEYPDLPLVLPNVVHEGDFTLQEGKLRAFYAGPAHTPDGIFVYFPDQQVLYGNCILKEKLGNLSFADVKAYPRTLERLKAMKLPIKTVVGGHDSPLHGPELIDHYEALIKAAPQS

SMILES	Ki (Beta-lactamase [1]) [µM]	Ki [2] [µM]	Ki (Beta-lactamase [3]) [µM]	Ki (Beta-lactamase [4]) [µM]	Ki (Beta-lactamase [5]) [µM]	Ki (Beta-lactamase [6]) [µM]
O=C(O)c1ccncc1C(=O)O	1100					
O=C(O)c1ccccn1 [2-PICOLINIC ACID]	5.7	13	1100	76	440	46
O=C(O)c1ccc(C(=O)O)nc1 [PYRIDINE-2,5-DICARBOXYLIC ACID]	420					
O=C(O)c1cccnc1C(=O)O [QUINOLINIC ACID]	200					
